ChEMBL document CHEMBL4219228, “Substituent effect of N-benzylated gramine derivatives that prevent the PP2A inhibition and dissipate the neuronal Ca2+ overload, as a multitarget strategy for the treatment of Alzheimer's disease” (Bioorg Med Chem, 2018)
Active and inactive are the calls of the source. No cut-off for these calls is given here.

system: Voltage-gated calcium channel; assay: Inhibition of KCl-induced cytosolic voltage gated calcium channel opening in human SH-SY5Y cells at 10 uM by Fluo-4 AM dye based fluorescence assay relative to control; assay type: cell-based; settings: not given
How it was run: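 SH-SY5Y cells were loaded with Fluo-4/AM (10 µM) in Krebs-HEPES and preincubated with compound at 10 µM. They were then depolarized with 70 mM K+, and fluorescence (ex 485/em 520 nm) was monitored in real time. ΔF = (Fx−F0)/(Fmax−Fmin), using Triton X-100 for Fmax and MnCl2 for Fmin. Values are % blockade (100−ΔF) against vehicle (DMSO 0.1%), with ≥4 independent experiments in triplicate.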

SMILES | inhibition (INH) [%]
COC(=O)C1=C(C)NC(C)=C(C(=O)OC)C1c1ccccc1[N+](=O)[O-] [NIFEDIPINE] | 32
Cc1ccc2c(c1)c(CN1CCCCC1)cn2Cc1ccccc1[N+](=O)[O-] | 90
Cc1ccc2c(c1)c(CN1CCCCC1)cn2Cc1cccc(Cl)c1 | 97
Cc1ccc2c(c1)c(CN1CCCCC1)cn2Cc1ccccc1 | 87
Cc1ccc(Cn2cc(CN3CCCCC3)c3cc(C)ccc32)cc1 | 94
Cc1ccc2c(c1)c(CN1CCCCC1)cn2Cc1cccc([N+](=O)[O-])c1 | 90
Cc1ccc2c(c1)c(CN1CCCCC1)cn2Cc1ccc(F)cc1 | 79
Cc1ccc2c(c1)c(CN1CCCCC1)cn2Cc1ccc(Cl)cc1 | 95

target: Glutamate NMDA receptor (Rattus norvegicus) (UniProt P35439+Q00959+Q00960+Q00961+Q62645+Q8VHN2+Q9R1M7); assay: Inhibition of NMDA receptor in rat cortical embryonic neurons assessed as reduction in NMDA-induced cytosolic calcium level at 10 uM by Fluo-4 AM dye based fluorescence assay relative to control; settings: not given
How it was run: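 Cortical neurons came from E18 rat embryos (two pregnant rats). They were loaded with Fluo-4/AM (3 µM) in Krebs-HEPES, incubated with compound at 10 µM, then stimulated with NMDA 10 µM, and fluorescence was read at ex 485/em 520 nm. Normalized ΔF is reported as % blockade against vehicle (DMSO 0.1%), with ≥4 independent experiments in triplicate.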

SMILES | inhibition [%]
Cc1ccc2c(c1)c(CN1CCCCC1)cn2Cc1ccccc1[N+](=O)[O-] | 24
Cc1ccc2c(c1)c(CN1CCCCC1)cn2Cc1cccc(Cl)c1 | 37
Cc1ccc2c(c1)c(CN1CCCCC1)cn2Cc1ccccc1 | 42
Cc1ccc(Cn2cc(CN3CCCCC3)c3cc(C)ccc32)cc1 | 32
Cc1ccc2c(c1)c(CN1CCCCC1)cn2Cc1cccc([N+](=O)[O-])c1 | 22
Cc1ccc2c(c1)c(CN1CCCCC1)cn2Cc1ccc(F)cc1 | 34
CC12CC3CC(C)(C1)CC(N)(C3)C2 | 41
Cc1ccc2c(c1)c(CN1CCCCC1)cn2Cc1ccc(Cl)cc1 | 52

target: Voltage-gated calcium channel; assay: Inhibition of KCl-induced cytosolic voltage gated calcium channel opening in human SH-SY5Y cells by Fluo-4 AM dye based fluorescence assay; assay type: cell-based; settings: not given
How it was run: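 Fluo-4/AM-loaded (10 µM) SH-SY5Y cells in Krebs-HEPES received compound at several concentrations before 70 mM K+ depolarization, with readings at ex 485/em 520 nm. ΔF was normalized to vehicle (DMSO 0.1%) cultures. IC50 is the concentration halving ΔF, from a variable-slope non-linear regression of log concentration vs normalized response. Three experiments in triplicate.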

SMILES | IC50 [µM]
Cc1ccc2c(c1)c(CN1CCCCC1)cn2Cc1ccccc1[N+](=O)[O-] | 1.8
Cc1ccc2c(c1)c(CN1CCCCC1)cn2Cc1cccc(Cl)c1 | 2.2
Cc1ccc2c(c1)c(CN1CCCCC1)cn2Cc1ccccc1 | 3.4
Cc1ccc(Cn2cc(CN3CCCCC3)c3cc(C)ccc32)cc1 | 3.6
Cc1ccc2c(c1)c(CN1CCCCC1)cn2Cc1cccc([N+](=O)[O-])c1 | 3
Cc1ccc2c(c1)c(CN1CCCCC1)cn2Cc1ccc(F)cc1 | 4.8
Cc1ccc2c(c1)c(CN1CCCCC1)cn2Cc1ccc(Cl)cc1 | 3

target: T1, Serine/threonine-protein phosphatase 2A 55 kDa regulatory subunit B alpha isoform (Homo sapiens) (UniProt P63151); assay: Reversal of okadaic acid mediated PP2A PR55alpha B regulatory subunit inactivation in human SH-SY5Y cells assessed as residual activity at 0.1 uM preincubated for 24 hrs followed by cotreatment with PPA2 inhibitor okadaic acid for 18 hrs measured over 30 mins by pNPP based spectrophotometric analysis relative to control; assay type: cell-based; settings: not given
T1 sequence (whole entry): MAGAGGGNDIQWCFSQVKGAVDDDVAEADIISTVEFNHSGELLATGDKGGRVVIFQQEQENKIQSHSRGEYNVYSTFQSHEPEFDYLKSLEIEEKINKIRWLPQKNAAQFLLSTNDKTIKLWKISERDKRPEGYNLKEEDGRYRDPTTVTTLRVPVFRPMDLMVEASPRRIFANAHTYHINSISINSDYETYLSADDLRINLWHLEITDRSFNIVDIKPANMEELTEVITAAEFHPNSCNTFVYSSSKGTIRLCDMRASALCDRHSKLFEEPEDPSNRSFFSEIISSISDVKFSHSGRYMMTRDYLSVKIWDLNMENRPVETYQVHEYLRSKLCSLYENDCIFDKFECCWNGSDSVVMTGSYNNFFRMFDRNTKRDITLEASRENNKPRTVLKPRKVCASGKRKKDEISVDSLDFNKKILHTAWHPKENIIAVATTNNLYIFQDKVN
How it was run: (§1)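 SH-SY5Y cells were preincubated with compound for 24 h, then exposed for 18 h to okadaic acid 15 nM plus compound in fresh MEM/F12 with 1% FBS. Phosphatase activity was measured by pNPP dephosphorylation for 30 min at 37 °C, reading p-nitrophenolate at 405 nm. Values were normalized to cells not exposed to OA; at least three independent experiments.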

SMILES | Activity [%]
Cc1ccc2c(c1)c(CN1CCCCC1)cn2Cc1ccc(F)cc1 | 93

target: T1, Serine/threonine-protein phosphatase 2A 55 kDa regulatory subunit B alpha isoform (Homo sapiens); assay: Reversal of okadaic acid mediated PP2A PR55alpha B regulatory subunit inactivation in human SH-SY5Y cells at 0.1 uM preincubated for 24 hrs followed by cotreatment with PPA2 inhibitor okadaic acid for 18 hrs measured over 30 mins by pNPP based spectrophotometric analysis; assay type: cell-based; settings: not given; how it was run: as §1

SMILES | Activity
Cc1ccc2c(c1)c(CN1CCCCC1)cn2Cc1cccc(Cl)c1 | Active
Cc1ccc2c(c1)c(CN1CCCCC1)cn2Cc1ccccc1 | Active
Cc1ccc(Cn2cc(CN3CCCCC3)c3cc(C)ccc32)cc1 | Active
Cc1ccc2c(c1)c(CN1CCCCC1)cn2Cc1ccc(F)cc1 | Active
Cc1ccc2c(c1)c(CN1CCCCC1)cn2Cc1ccc(Cl)cc1 | Active

system: SH-SY5Y; assay: Neuroprotective activity against okadaic acid-induced cell death in human SH-SY5Y cells assessed as cell viability at 0.1 uM preincubated for 24 hrs followed by cotreatment with PPA2 inhibitor okadaic acid measured after 20 hrs by MTT assay (reference value: 50.1 +/- 0.2%); assay type: functional; settings: read-out: Activity

SMILES | viability at 0.1 µM [%]
Cc1ccc2c(c1)c(CN1CCCCC1)cn2Cc1ccccc1[N+](=O)[O-] | 70
Cc1ccc2c(c1)c(CN1CCCCC1)cn2Cc1cccc(Cl)c1 | 67
Cc1ccc2c(c1)c(CN1CCCCC1)cn2Cc1ccccc1 | 73
Cc1ccc(Cn2cc(CN3CCCCC3)c3cc(C)ccc32)cc1 | 67
Cc1ccc2c(c1)c(CN1CCCCC1)cn2Cc1cccc([N+](=O)[O-])c1 | 67
Cc1ccc2c(c1)c(CN1CCCCC1)cn2Cc1ccc(F)cc1 | 67
Cc1ccc2c(c1)c(CN1CCCCC1)cn2Cc1ccc(Cl)cc1 | 67

system: SH-SY5Y; assay: Cytotoxicity against human SH-SY5Y cells assessed as cell viability at 3 uM incubated for 48 hrs by MTT assay; settings: not given

SMILES | Activity
Cc1ccc2c(c1)c(CN1CCCCC1)cn2Cc1ccccc1[N+](=O)[O-] | Non-Toxic
Cc1ccc2c(c1)c(CN1CCCCC1)cn2Cc1cccc(Cl)c1 | Non-Toxic
Cc1ccc(Cn2cc(CN3CCCCC3)c3cc(C)ccc32)cc1 | Non-Toxic
Cc1ccc2c(c1)c(CN1CCCCC1)cn2Cc1cccc([N+](=O)[O-])c1 | Non-Toxic
Cc1ccc2c(c1)c(CN1CCCCC1)cn2Cc1ccc(F)cc1 | Non-Toxic
Cc1ccc2c(c1)c(CN1CCCCC1)cn2Cc1ccc(Cl)cc1 | Non-Toxic

system: SH-SY5Y; assay: Cytotoxicity against human SH-SY5Y cells assessed as cell viability at 10 uM incubated for 48 hrs by MTT assay; settings: not given

SMILES | Activity
Cc1ccc2c(c1)c(CN1CCCCC1)cn2Cc1cccc(Cl)c1 | Toxic
Cc1ccc2c(c1)c(CN1CCCCC1)cn2Cc1ccc(Cl)cc1 | Toxic
